Columns and labels:
[1] = tested on: Adrenergic receptor alpha-2 (Rattus norvegicus); assay: Agonism at alpha-2 adrenergic receptor, determined as dose required to produce a two fold shift of the cumulative dose-response curve to UK-14304 on the twitch response in rat vas deferens.
[2] = target: Adrenergic receptor alpha-1 (Rattus norvegicus) (UniProt P15823+P23944+P43140); assay: Agonism at alpha-1 adrenergic receptor, determined as the dose required to produce a two fold shift of the cirazoline on diastolic blood pressure.; type: functional, tissue-based; conditions: Artery
[3] = target: T1, Adrenergic receptor alpha-2 (Rattus norvegicus) (UniProt P22086+P19328+P22909); assay: Antagonist potency towards alpha-2 adrenergic receptor determined as the dose required to produce a two fold shift of the dose-response curve to UK-14304 on the twitch response of the vas deferens (in vitro);AG- agonist; type: functional, tissue-based; conditions: filed as agonist
T1 sequence (P19328 whole entry, looked up): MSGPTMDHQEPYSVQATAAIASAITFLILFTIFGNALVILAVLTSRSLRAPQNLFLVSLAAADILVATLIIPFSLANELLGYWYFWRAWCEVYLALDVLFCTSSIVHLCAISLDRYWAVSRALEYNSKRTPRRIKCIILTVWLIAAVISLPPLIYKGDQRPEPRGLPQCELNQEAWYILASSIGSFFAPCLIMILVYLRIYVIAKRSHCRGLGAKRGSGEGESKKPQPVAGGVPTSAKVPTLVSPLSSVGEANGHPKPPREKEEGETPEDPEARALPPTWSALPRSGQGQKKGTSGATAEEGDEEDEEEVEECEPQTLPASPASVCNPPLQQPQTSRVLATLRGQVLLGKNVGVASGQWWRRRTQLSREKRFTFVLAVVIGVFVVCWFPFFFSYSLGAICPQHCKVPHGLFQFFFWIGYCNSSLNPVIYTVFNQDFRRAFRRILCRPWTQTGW
T1 sequence (P22086 whole entry, looked up): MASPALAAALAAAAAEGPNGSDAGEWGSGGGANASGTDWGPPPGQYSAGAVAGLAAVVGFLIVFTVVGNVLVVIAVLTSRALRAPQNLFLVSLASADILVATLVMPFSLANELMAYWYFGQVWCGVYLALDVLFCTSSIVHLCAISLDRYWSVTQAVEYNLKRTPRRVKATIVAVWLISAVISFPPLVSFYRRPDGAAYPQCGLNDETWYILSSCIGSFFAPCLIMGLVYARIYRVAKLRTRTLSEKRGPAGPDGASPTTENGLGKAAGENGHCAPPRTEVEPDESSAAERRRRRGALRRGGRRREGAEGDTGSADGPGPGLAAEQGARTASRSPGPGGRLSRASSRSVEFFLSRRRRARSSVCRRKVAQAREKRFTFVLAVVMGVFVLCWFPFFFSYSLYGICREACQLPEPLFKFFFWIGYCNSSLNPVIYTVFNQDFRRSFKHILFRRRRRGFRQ
T1 sequence (P22909 whole entry, looked up): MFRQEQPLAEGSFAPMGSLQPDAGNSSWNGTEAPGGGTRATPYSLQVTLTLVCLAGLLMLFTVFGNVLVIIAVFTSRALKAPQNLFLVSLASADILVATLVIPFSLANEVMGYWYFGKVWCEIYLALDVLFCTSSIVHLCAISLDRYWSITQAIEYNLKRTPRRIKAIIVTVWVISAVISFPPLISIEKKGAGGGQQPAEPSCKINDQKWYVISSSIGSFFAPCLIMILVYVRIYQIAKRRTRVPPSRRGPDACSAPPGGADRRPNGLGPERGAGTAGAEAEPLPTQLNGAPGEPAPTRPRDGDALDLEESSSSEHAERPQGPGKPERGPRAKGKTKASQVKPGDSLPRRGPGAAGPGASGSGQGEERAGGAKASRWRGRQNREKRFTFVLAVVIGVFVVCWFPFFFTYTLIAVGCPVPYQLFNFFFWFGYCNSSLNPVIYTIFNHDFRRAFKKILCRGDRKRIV

[4] = tested on: Adrenergic receptor alpha-1 (Rattus norvegicus); assay: […] towards alpha-1 adrenergic receptor determined as the dose required to produce a two fold shift of the cirazoline on diastolic blood pressure (in vitro); conditions: Artery
[5] = target: T1, Adrenergic receptor alpha-2 (Rattus norvegicus); assay: Antagonism at alpha-2 adrenergic receptor, determined as dose required to produce a two fold shift of the dose-response curve to UK-14304 on the twitch response in rat vas deferens; type: functional, tissue-based
Outline: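 Pithed rats, iv. Antagonist given before a cumulative dose-response curve to UK-14,304 on the vas deferens twitch response. DR2 is the antagonist dose (μg/kg) giving a twofold shift of the curve. Separate groups of rats (n = 4-6).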

Rattus norvegicus [6] = assay: In vivo ED40 is the raising diastolic blood pressure by 40 mm Hg in pithed rats. (postjunctional); type: functional; conditions: Artery
Outline: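 Pithed rats, compound given iv in cumulative doses. ED40 is the dose (μg/kg) raising diastolic blood pressure by 40 mmHg. Separate groups of rats (n = 4-6).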

Rattus norvegicus [7] = assay: In vivo dose required to inhibit vas deferens contraction by 25% after pretreatment with prazosin in pithed rats. (prejunctional); type: functional
Outline: (§1)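 Pithed rats pretreated with prazosin (1 mg/kg). Compound given iv in cumulative doses. ED25 is the dose (μg/kg) inhibiting vas deferens contraction by 25%. Separate groups of rats (n = 4-6).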

Rattus norvegicus [8] = assay: In vivo dose required to inhibit vas deferens contraction by 25% after pretreatment with prazosin in pithed rats. (prejunctional); ant- antagonist; type: functional, organism-based; conditions: filed as antagonist
Outline: as §1

Rattus norvegicus [9] = assay: In vivo antagonist dose producing two fold shift of cirazoline in pithed rats. (postjunctional); AG- agonist; type: functional, organism-based; conditions: filed as agonist
Outline: (§2)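 Pithed rats, iv. Antagonist given before a cumulative dose-response curve to cirazoline on diastolic blood pressure. DR2 is the antagonist dose (μg/kg) giving a twofold rightward shift. Separate groups of rats (n = 4-6).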

Rattus norvegicus [10] = assay: In vivo antagonist dose producing two fold shift of UK-14,304 in pithed rats. (prejunctional)
Rattus norvegicus [11] = assay: In vivo antagonist dose producing two fold shift of cirazoline in pithed rats. (postjunctional);AG- agonist; type: functional, organism-based; conditions: filed as agonist
Outline: as §2

Structure (SMILES) | Prejunctional agonist potency [1] | Postjunctional agonist potency [2] | Prejunctional antagonist potency [3] | Postjunctional antagonist potency [4] | Prejunctional antagonist potency [5] | ED40 (Rattus norvegicus [6]) | ED25 (Rattus norvegicus [7]) | ED25 (Rattus norvegicus [8]) | ED40 (Rattus norvegicus [9]) | DR2 (Rattus norvegicus [10]) | ED40 (Rattus norvegicus [11])
CN1c2cc(Cl)ccc2CC1C1=NCCN1 (stereo not drawn) | 0.019 | 0.67 | Agonist | – | – | – | – | – | – | – | –
c1ccc2c(c1)CC(C1=NCCN1)C2 | 0 | 0 | – | 0.8 | 0.4 | – | – | – | – | – | –
Nc1cc(Cl)c(N=C2NCCN2)c(Cl)c1 [APRACLONIDINE] | – | – | – | – | – | 0.7 µg/kg | 0.4 µg/kg | – | – | – | –
c1ccc(COCCN2c3ccccc3CC2C2=NCCN2)cc1 (stereo not drawn) | 0 | 0 | – | 18 | 0.05 | – | – | – | – | – | –
COc1cccc2c1CC(C1=NCCN1)N2C (stereo not drawn) | 0 | 0.62 | – | – | 0.27 | – | – | – | – | – | –
CN1c2cccc(Br)c2CC1C1=NCCN1 (stereo not drawn) | 0.34 | 3.4 | Agonist | – | – | 0.3 µg/kg | 1.1 µg/kg | – | – | – | –
COc1cccc2c1N(C)C(C1=NCCN1)C2 (stereo not drawn) | 0.4 | 8 | Agonist | – | – | – | – | – | – | – | –
CCN1c2ccc(Cl)cc2CC1C1=NCCN1 (stereo not drawn) | 0 | 5 | – | – | 8 | 4.2 µg/kg | – | Antagonist | Agonist | 0.0059 mg/kg | –
CN1c2c(Cl)cccc2CC1C1=NCCN1 (stereo not drawn) | 0.3 | 3.5 | Agonist | – | – | 1.4 µg/kg | 2.2 µg/kg | – | Agonist | – | –
CN1c2ccc(Cl)cc2CC1C1=NCCN1 (stereo not drawn) | 0 | 2 | – | – | 6.8 | 14.3 µg/kg | – | Antagonist | Agonist | 0.0127 mg/kg | –
c1ccc2c(c1)CC(C1=NCCN1)O2 (stereo not drawn) | 0 | 0.01 | – | 0.16 | 1.7 | – | – | – | – | – | –
CCN1c2ccccc2CC1(C)C1=NCCN1 (stereo not drawn) | 0 | 0.03 | – | – | 0.1 | – | – | – | – | – | –
CCC1(C2=NCCN2)Cc2ccccc2N1C (stereo not drawn) | 0 | 0 | – | < 0.012 | 0.005 | – | – | – | – | – | –
CN1c2cccc(F)c2CC1C1=NCCN1 (stereo not drawn) | 1 | 6 | Agonist | – | – | – | 0.8 µg/kg | – | – | 0.0008 mg/kg | Agonist
CNC[C@H](O)c1cccc(O)c1 [PHENYLEPHRINE] | – | – | – | – | – | 0.9 µg/kg | – | – | – | – | –
CN1c2cccc(O)c2CC1C1=NCCN1 (stereo not drawn) | 0.16 | 6.7 | Agonist | – | – | 0.3 µg/kg | 0.2 µg/kg | – | – | – | Agonist

Reference: ChEMBL document CHEMBL1124112, “Indoline analogues of idazoxan: potent alpha 2-antagonists and alpha 1-agonists” (J Med Chem, 1988)
